Source: ChEMBL document CHEMBL1128210, “Structure-activity relationship of omeprazole and analogues as Helicobacter pylori urease inhibitors” (J Med Chem, 1995)

How the values were obtained:
[1] = Relative retention time of the compound; format: ADME
[2] = pKa value of the compound (benzimidazole ring substitutions dependent); format: physicochemical; conditions: read-out: pKabz
[3] = pKa value of the compound (pyridine ring substitutions dependent); format: physicochemical; conditions: read-out: pKapy
[4] = Half life at pH 7 is a measure of the rate by which the compound is converted to the active species; format: ADME; conditions: buffer
Helicobacter pylori [5] = assay: Urease activity in wild type H pylori, CCUG 15818, at 100 uM
Summary of the method: (§1)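 CCUG 15818 grown 3 days at 37 °C microaerophilic on Columbia blood agar, washed three times in PBS at assay pH, set to A560 0.3. Cells preincubated with compound (MeOH or DMSO, ≤1% solvent) for 30 min at 37 °C, then mixed 1:1 with 200 mM urea for 10 min. Ammonia read by nitroprusside-catalysed phenol–hypochlorite at A650 against (NH4)2SO4. Compound colour blank subtracted; expressed as % of control.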

Helicobacter pylori [6] = assay: Urease activity in H pylori, CCUG 15818, at 10 uM; summary of the method: as §1
Helicobacter pylori [7] = assay: Urease activity was determined in wild type-H pylori, CCUG 15818, at a concentration of 1 uM; summary of the method: as §1
Helicobacter pylori [8] = assay: Urease activity was determined in wild type-H pylori, CCUG 15818, at a concentration of 100 nM
Summary of the method: (§2)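 Washed whole cells grown 3 days at 37 °C under microaerophilic conditions, resuspended in PBS at assay pH to A560 = 0.3. Compound (in MeOH or DMSO, ≤1% solvent) preincubated 30 min at 37 °C with shaking. 200 mM urea added 1:1; stopped after 10 min with phenol–nitroprusside/hypochlorite reagents, 15 min colour, A650 vs (NH4)2SO4 standard; percent of control.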

Helicobacter pylori [9] = assay: Urease activity was determined in wild type-H pylori, CCUG 15818, at a concentration of 10 nM; summary of the method: as §2
Helicobacter pylori [10] = assay: Urease activity was determined in wild type-H pylori, CCUG 15818, at a concentration of 1 nM; summary of the method: as §2
Helicobacter pylori [11] = assay: Urease activity was determined in wild type-H pylori, CCUG 15818 in the presence of beta mercaptoethanol at a concentration of 100 uM
Summary of the method: (§3)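 Intact CCUG 15818 cells (A560 0.3, washed in PBS) preincubated 30 min at 37 °C with compound at 1, 10 or 100 μM plus 100 μM β-mercaptoethanol. Urea was then added 1:1 from a 200 mM solution. After 10 min, ammonia was measured by indophenol (phenol–hypochlorite/nitroprusside) absorbance at 650 nm and expressed as % of control.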

Helicobacter pylori [12] = assay: Urease activity was determined in wild type-H pylori, CCUG 15818 in the presence of beta mercaptoethanol at a concentration of 10 uM; summary of the method: as §3
Helicobacter pylori [13] = assay: Urease activity was determined in wild type-H pylori, CCUG 15818 in the presence of beta mercaptoethanol at a concentration of 1 uM; summary of the method: as §3
[14] = pKa value of the compound (benzimidazole ring substitutions dependent) at pH 6; format: physicochemical; conditions: read-out: pKabz
[15] = pKa value of the compound (pyridine ring substitutions dependent) at pH 6; format: physicochemical; conditions: read-out: pKapy
[16] = Relative retention time at pH 6; format: ADME; conditions: buffer
[17] = Half life at pH 6 is a measure of the rate by which the compound is converted to the active species.; conditions: buffer
Helicobacter pylori [18] = assay: Urease activity was determined in wild type-H pylori, CCUG 15818, at a concentration of 1 uM at pH 6
Helicobacter pylori [19] = assay: Urease activity was determined in wild type-H pylori, CCUG 15818, at a concentration of 10 uM at pH 6
Helicobacter pylori [20] = assay: Urease activity was determined in wild type-H pylori, CCUG 15818, at a concentration of 100 uM at pH 6

For `COc1ccnc(C[S+]([O-])c2nc3c(F)cccc3[nH]2)c1` (configuration not stated), the “Log k'o” value [1] was 0.26, the pKa [2] was 7.5 and the pKa [3] was 4.4. It also gave a half-life [4] of 23 h, a Urease activity (% of control) (Helicobacter pylori [5]) of 58% and a Urease activity (% of control) (Helicobacter pylori [6]) of 95%. It also gave a Urease activity (% of control) (Helicobacter pylori [7]) of 93%.

With `COc1c(OCC2CC2)ccnc1C[S+]([O-])c1nc2cc(F)ccc2[nH]1` (configuration not stated) the “Log k'o” value [1] was 1.16, the pKa [2] was 8.4 and the pKa [3] was 3.8. It also gave a half-life [4] of 50 h, a Urease activity (% of control) (Helicobacter pylori [5]) of 84% and a Urease activity (% of control) (Helicobacter pylori [6]) of 94%. For the same molecule, the Urease activity (% of control) (Helicobacter pylori [7]) was 104%.

Work on `NP(N)(=O)NC(=O)c1ccc(F)cc1` yielded a Control (Helicobacter pylori [8]) of 0%, a Control (Helicobacter pylori [9]) of 10% and a Control (Helicobacter pylori [10]) of 80%.

With `COc1ccnc(C[S+]([O-])c2nc3cc4c(cc3[nH]2)CCC4)c1C` (configuration not stated) the “Log k'o” value [1] was 1.21, the pKa [2] was 9.4 and the pKa [3] was 4.9. For the same molecule, the half-life [4] was 1.17 h, the Urease activity (% of control) (Helicobacter pylori [5]) was 0% and the Urease activity (% of control) (Helicobacter pylori [6]) was 35%. The Urease activity (% of control) (Helicobacter pylori [7]) was 36%.

With `COc1ccnc(C[S+]([O-])c2nc3cc(C(C)(C)C)ccc3[nH]2)c1C` (configuration not stated) the “Log k'o” value [1] was 1.55, the pKa [2] was 9.1 and the pKa [3] was 4.8. It also gave a half-life [4] of 1 h, a Control (Helicobacter pylori [11]) of 106% and a Control (Helicobacter pylori [12]) of 95%. For the same molecule, the Control (Helicobacter pylori [13]) was 105%, the Urease activity (% of control) (Helicobacter pylori [5]) was 1% and the Urease activity (% of control) (Helicobacter pylori [6]) was 42%.

In the case of `COc1ccnc(C[S+]([O-])c2nc3cc(CO)ccc3[nH]2)c1C` (configuration not stated), the “Log k'o” value [1] is reported as 0.18, the pKa [2] is reported as 8.6 and the pKa [3] is reported as 4.7. For the same molecule, the half-life [4] was 1 h, the Urease activity (% of control) (Helicobacter pylori [5]) was 32% and the Urease activity (% of control) (Helicobacter pylori [6]) was 38%. It also gave a Urease activity (% of control) (Helicobacter pylori [7]) of 72%.

Molecule `Cc1cc(C)c(C[S+]([O-])c2nc3cc(Cl)ccc3[nH]2)nc1C` (configuration not stated) has a Urease activity (% of control) (Helicobacter pylori [5]) of 164%, a Urease activity (% of control) (Helicobacter pylori [6]) of 105% and a Urease activity (% of control) (Helicobacter pylori [7]) of 97%.

In the case of `COc1ccnc(C[S+]([O-])c2nc3c(F)cc(F)cc3[nH]2)c1` (configuration not stated), the “Log k'o” value [1] is reported as 0.09, the pKa [2] is reported as 7.6 and the pKa [3] is reported as 4.1. For the same molecule, the half-life [4] was 32 h, the Urease activity (% of control) (Helicobacter pylori [5]) was 80% and the Urease activity (% of control) (Helicobacter pylori [6]) was 89%. The Urease activity (% of control) (Helicobacter pylori [7]) was 106%.

In the case of `Cc1c(OCC(F)(F)F)ccnc1C[S+]([O-])c1nc2ccccc2[nH]1` (configuration not stated) [LANSOPRAZOLE], the “Log k'o” value [1] is reported as 1.1, the pKa [2] is reported as 8.7 and the pKa [3] is reported as 3.9. The half-life [4] was 13 h, the Urease activity (% of control) (Helicobacter pylori [5]) was 29% and the Urease activity (% of control) (Helicobacter pylori [6]) was 103%. For the same molecule, the Urease activity (% of control) (Helicobacter pylori [7]) was 105%.

With `CCOc1ccnc(C[S+]([O-])c2nc3ccccc3[nH]2)c1C` (configuration not stated) the “Log k'o” value [1] was 0.92, the pKa [2] was 8.8 and the pKa [3] was 4.9. For the same molecule, the half-life [4] was 0.9 h, the Urease activity (% of control) (Helicobacter pylori [5]) was 8% and the Urease activity (% of control) (Helicobacter pylori [6]) was 38%. It also gave a Urease activity (% of control) (Helicobacter pylori [7]) of 76%.

For `COc1ccc2[nH]c([S+]([O-])Cc3ncc(C)c(OC)c3C)nc2c1` (configuration not stated) [OMEPRAZOLE], the “Log k'o” value [1] was 0.83, the pKa [2] was 8.7 and the pKa [14] was 8.7. The pKa [3] was 4, the pKa [15] was 4 and the “Log k'o” value [16] was 0.83. For the same molecule, the half-life [17] was 0.917 h, the half-life [4] was 23 h and the Urease activity (% of control) (Helicobacter pylori [5]) was 64%. It also gave a Urease activity (% of control) (Helicobacter pylori [6]) of 96%, a Urease activity (% of control) (Helicobacter pylori [7]) of 109% and a Control (Helicobacter pylori [18]) of 115%. For the same molecule, the Control (Helicobacter pylori [19]) was 88% and the Control (Helicobacter pylori [20]) was 28%.

Molecule `COc1ccc2[nH]c(SCc3ncc(C)c(OC)c3C)nc2c1` has a Urease activity (% of control) (Helicobacter pylori [5]) of 99%, a Urease activity (% of control) (Helicobacter pylori [6]) of 101% and a Urease activity (% of control) (Helicobacter pylori [7]) of 109%.

For `COc1ccc2[nH]c([S+]([O-])Cc3nccc(OC(C)C)c3C)nc2c1` (configuration not stated), the “Log k'o” value [1] was 1.22, the pKa [2] was 8.9 and the pKa [3] was 5.1. The half-life [4] was 1.5 h, the Urease activity (% of control) (Helicobacter pylori [5]) was 0% and the Urease activity (% of control) (Helicobacter pylori [6]) was 35%. The Urease activity (% of control) (Helicobacter pylori [7]) was 86%.

With `COc1ccnc(C[S+]([O-])c2nc3cc(F)c(F)cc3[nH]2)c1OC` (configuration not stated) the “Log k'o” value [1] was 0.6, the pKa [2] was 7.8 and the pKa [3] was 3.6. It also gave a half-life [4] of 69 h.
